Measured values from ChEMBL document CHEMBL3232843, “Novel pyrrolidine diketopiperazines selectively inhibit melanoma cells via induction of late-onset apoptosis” (J Med Chem, 2014).
pIC50: −log10 of the molar value. Active and inactive are the calls of the source. The rule behind the calls is not given here.

Assays:
[1] = Cytotoxicity against CHOK1 cells after 72 hrs by CellTiter-Glo luminescence assay; type: cell-based; details: Cricetulus griseus, CHO-K1, 72 h
Summary of the method: (§1)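 1250 cells per well in serum-free medium (F12 for CHO-K1 and A549, DMEM for M14). Compounds given as 10-point 1:3 serial dilutions from a 300 µM stock, plus a gefitinib control. Incubated 72 h at 37 °C, 5% CO2. CellTiter-Glo added for 15 min at room temperature, then luminescence read. Viability normalized to media-only wells (0%) and 1% DMSO wells (100%). Run in triplicate.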

[2] = tested on: A549; experiment: Selectivity ratio of IC50 for human M14 cells over IC50 for human A549 cells; type: functional
Summary of the method: (§2)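 Ratio of 72 h CellTiter-Glo IC50 values between the stated cell lines. Each IC50 comes from a 10-point 1:3 dose–response series and is the mean of three experiments ± standard deviation.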

[3] = tested on: CHO-K1; experiment: Selectivity ratio of IC50 for human M14 cells over IC50 for CHOK1 cells; type: functional; summary of the method: as §2
[4] = tested on: A549; experiment: Cytotoxicity against human A549 cells after 72 hrs by CellTiter-Glo luminescence assay; type: functional, cell-based; details: A549, 72 h; summary of the method: as §1
[5] = tested on: M14; experiment: Cytotoxicity against human M14 cells after 72 hrs by CellTiter-Glo luminescence assay; type: functional, cell-based; details: for pIC50: M14, 72 h; summary of the method: as §1
[6] = tested on: M14; experiment: Induction of apoptosis human M14 cells assessed as caspase activity at 100 uM after 48 hrs using DEVD peptide as substrate by ApoTox-Glo triplex assay relative to control; type: functional
Summary of the method: (§3)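 M14 #5 cells, 1250 per well in serum-free DMEM, pre-incubated 4 h at 37 °C, 5% CO2. Compounds added as 1:3 serial dilutions; incubated 4, 24, 48 and 72 h. Per time point, a reagent containing 400 µM GF-AFC (live-cell protease) and 400 µM bis-AAF-R110 (dead-cell protease) was added for 30 min at 37 °C, then fluorescence was read. Caspase-Glo 3/7 was added next, 30 min at room temperature, then luminescence.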

[7] = tested on: B16-F10; experiment: (§4) Cytotoxicity against mouse B16F10 cells expressing p53 mutant after 48 hrs by hexosaminidase assay; type: functional, cell-based
Summary of the method: (§5)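 SK-MEL-28 or B16/F10 cells plated in 96-well plates, grown overnight, then treated with 0–50 µM compound for 48 h. Cells washed with PBS, given hexosaminidase substrate for 30 min at 37 °C, then developer. Absorbance read at 405 nm. Percent viability = treated/control absorbance × 100.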

[8] = as §4; type: functional, cell-based; details: B16-F10, 48 h; summary of the method: as §5
[9] = tested on: M14; experiment: Cytotoxicity against human M14 cells assessed as cell viability at 100 uM after 4 hrs using bis-AAF-R110 as substrate by ApoTox-Glo triplex assay; type: functional, cell-based
Summary of the method: (§6)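 M14 cells, 1250 per well, in serum-free DMEM, settled 4 h, then given 1:3 serial dilutions. Ionomycin, terfenadine and panobinostat were the controls. Incubated 4, 24, 48 or 72 h at 37 °C. A reagent containing 400 µM GF-AFC (live-cell protease, ex 400/em 505 nm) and 400 µM bis-AAF-R110 (dead-cell protease, ex 485/em 520 nm) was applied for 30 min at 37 °C. Caspase-Glo 3/7 (DEVD) luminescence was then read after 30 min at room temperature.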

[10] = tested on: M14; experiment: Induction of apoptosis human M14 cells assessed as caspase activity at 100 uM after 24 hrs using DEVD peptide as substrate by ApoTox-Glo triplex assay relative to control; type: functional; summary of the method: as §3
[11] = tested on: M14; experiment: Cytotoxicity against human M14 cells assessed as cell viability after 48 hrs using bis-AAF-R110 as substrate by ApoTox-Glo triplex assay; type: functional, cell-based; summary of the method: as §6
[12] = target: Histone deacetylase 2 (Homo sapiens) (UniProt Q92769); experiment: Inhibition of HDAC2 (unknown origin) up to 100 uM
Sequence of Histone deacetylase 2 (Homo sapiens) (Q92769 whole entry): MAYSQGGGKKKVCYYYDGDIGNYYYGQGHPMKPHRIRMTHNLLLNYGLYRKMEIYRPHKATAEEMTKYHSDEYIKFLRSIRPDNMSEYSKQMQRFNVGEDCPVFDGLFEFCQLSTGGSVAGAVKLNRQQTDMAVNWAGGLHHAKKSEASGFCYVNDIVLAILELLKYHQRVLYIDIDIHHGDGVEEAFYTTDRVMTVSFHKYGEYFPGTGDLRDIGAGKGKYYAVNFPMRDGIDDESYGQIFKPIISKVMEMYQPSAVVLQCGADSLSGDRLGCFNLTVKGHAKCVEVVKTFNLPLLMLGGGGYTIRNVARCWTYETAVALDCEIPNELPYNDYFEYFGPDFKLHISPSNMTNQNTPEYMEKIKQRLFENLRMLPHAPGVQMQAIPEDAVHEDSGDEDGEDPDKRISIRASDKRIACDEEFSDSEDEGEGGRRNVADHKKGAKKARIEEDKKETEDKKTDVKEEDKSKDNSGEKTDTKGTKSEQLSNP

[13] = tested on: M14; experiment: Cytotoxicity against human M14 cells assessed as cell viability after 48 hrs using GF-AFC as substrate by ApoTox-Glo triplex assay; type: functional, cell-based; summary of the method: as §6
[14] = tested on: SK-MEL-28; experiment: Cytotoxicity against human SK-MEL-28 cells expressing B-raf V600E mutant at 10 uM after 48 hrs by hexosaminidase assay; type: functional; details: SK-MEL-28, 48 h; summary of the method: as §5
[15] = target: T1, Protein deacetylase HDAC6 (Homo sapiens) (UniProt Q9UBN7); experiment: Inhibition of HDAC6 (unknown origin) up to 100 uM
T1 sequence (whole entry): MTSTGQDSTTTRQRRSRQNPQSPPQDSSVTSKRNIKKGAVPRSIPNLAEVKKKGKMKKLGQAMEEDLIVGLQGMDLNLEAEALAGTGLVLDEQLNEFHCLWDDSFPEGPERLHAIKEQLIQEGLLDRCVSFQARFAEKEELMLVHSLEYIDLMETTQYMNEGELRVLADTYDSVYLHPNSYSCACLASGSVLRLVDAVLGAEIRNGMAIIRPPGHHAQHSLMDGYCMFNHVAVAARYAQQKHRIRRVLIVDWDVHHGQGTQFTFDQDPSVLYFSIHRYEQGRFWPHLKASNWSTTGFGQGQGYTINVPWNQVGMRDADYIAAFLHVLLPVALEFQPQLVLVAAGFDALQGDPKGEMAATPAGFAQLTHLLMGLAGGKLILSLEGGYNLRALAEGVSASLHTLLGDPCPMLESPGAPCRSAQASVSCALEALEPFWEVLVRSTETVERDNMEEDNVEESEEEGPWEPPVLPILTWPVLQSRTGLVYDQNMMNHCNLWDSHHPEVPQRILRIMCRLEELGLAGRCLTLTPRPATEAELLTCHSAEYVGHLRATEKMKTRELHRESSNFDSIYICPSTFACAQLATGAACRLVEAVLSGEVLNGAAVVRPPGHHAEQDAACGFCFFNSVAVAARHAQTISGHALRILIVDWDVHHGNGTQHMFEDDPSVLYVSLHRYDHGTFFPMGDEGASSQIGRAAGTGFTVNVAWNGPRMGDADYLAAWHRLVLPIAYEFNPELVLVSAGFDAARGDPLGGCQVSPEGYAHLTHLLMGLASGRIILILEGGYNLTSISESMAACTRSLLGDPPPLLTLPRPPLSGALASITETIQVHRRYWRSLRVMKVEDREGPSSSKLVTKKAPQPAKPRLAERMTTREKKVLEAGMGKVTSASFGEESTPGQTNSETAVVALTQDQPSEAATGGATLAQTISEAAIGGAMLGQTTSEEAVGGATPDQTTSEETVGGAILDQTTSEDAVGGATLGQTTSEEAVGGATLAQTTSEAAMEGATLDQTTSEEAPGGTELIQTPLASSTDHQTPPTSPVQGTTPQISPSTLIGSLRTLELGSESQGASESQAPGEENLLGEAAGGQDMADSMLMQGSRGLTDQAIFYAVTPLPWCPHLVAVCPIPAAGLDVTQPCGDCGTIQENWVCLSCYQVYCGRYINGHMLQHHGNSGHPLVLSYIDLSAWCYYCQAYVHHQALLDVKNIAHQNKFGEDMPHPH

[16] = tested on: SK-MEL-28; experiment: Cytotoxicity against human SK-MEL-28 cells expressing B-raf V600E mutant after 48 hrs by hexosaminidase assay; type: functional, cell-based; summary of the method: as §5
[17] = tested on: M14; experiment: Cytotoxicity against human M14 cells assessed as cell viability at 100 uM after 4 hrs by CellTiter-Glo luminescence assay; type: functional, cell-based
Summary of the method: (§7)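 M14 cells, 1250 per well, in serum-free DMEM. Compounds given in 10-point 1:3 dilution series starting at 100 µM; controls were gefitinib, doxorubicin and ionomycin. Incubated at 37 °C, 5% CO2. CellTiter-Glo luminescence read at 4, 24, 48 and 72 h. Viability normalized to media-only wells and 1% DMSO-treated wells.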

[18] = tested on: M14; experiment: Cytotoxicity against human M14 cells assessed as cell viability at 100 uM after 24 hrs by CellTiter-Glo luminescence assay; type: functional, cell-based; summary of the method: as §7
[19] = Cytotoxicity against mouse B16F10 cells expressing p53 mutant at 10 uM after 48 hrs by hexosaminidase assay; type: functional; details: B16-F10, 48 h; summary of the method: as §5
[20] = tested on: M14; experiment: Induction of apoptosis human M14 cells assessed as caspase activity at 100 uM after 4 hrs using DEVD peptide as substrate by ApoTox-Glo triplex assay; type: functional, cell-based; summary of the method: as §6
[21] = tested on: M14; experiment: Cytotoxicity against human M14 cells assessed as cell viability at 100 uM after 48 hrs by CellTiter-Glo luminescence assay; type: functional, cell-based; summary of the method: as §7
[22] = tested on: M14; experiment: Induction of apoptosis human M14 cells assessed as caspase activity at 100 uM after 72 hrs using DEVD peptide as substrate by ApoTox-Glo triplex assay; type: functional, cell-based; summary of the method: as §6
[23] = target: Histone deacetylase 1 (Homo sapiens) (UniProt Q13547); experiment: Inhibition of HDAC1 (unknown origin) up to 100 uM
Sequence of Histone deacetylase 1 (Homo sapiens) (Q13547 whole entry): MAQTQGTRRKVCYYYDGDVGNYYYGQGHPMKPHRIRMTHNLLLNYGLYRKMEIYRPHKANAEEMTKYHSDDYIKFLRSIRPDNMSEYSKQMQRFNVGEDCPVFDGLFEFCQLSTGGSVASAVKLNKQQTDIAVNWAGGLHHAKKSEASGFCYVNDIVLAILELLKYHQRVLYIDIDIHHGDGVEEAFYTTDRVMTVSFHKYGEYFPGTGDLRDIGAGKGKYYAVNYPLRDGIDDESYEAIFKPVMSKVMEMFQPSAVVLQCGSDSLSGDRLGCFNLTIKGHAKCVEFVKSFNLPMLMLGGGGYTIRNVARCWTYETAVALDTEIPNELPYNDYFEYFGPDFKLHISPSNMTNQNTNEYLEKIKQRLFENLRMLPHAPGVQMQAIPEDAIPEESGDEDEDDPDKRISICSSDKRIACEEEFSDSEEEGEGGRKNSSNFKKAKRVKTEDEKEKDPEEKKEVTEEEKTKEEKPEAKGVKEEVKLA

[24] = tested on: M14; experiment: Cytotoxicity against human M14 cells assessed as cell viability at 100 uM after 4 hrs using GF-AFC as substrate by ApoTox-Glo triplex assay; type: functional, cell-based; summary of the method: as §6

With `CCC[C@H]1CNC(=O)C(=O)N1C[C@@H]1CCCN1C[C@@H](CC1CCCCC1)N1C[C@H](Cc2ccc(O)cc2)N(CCc2ccccc2)C(=O)C1=O` the pIC50 [1] was under 4.00, the “Ratio IC50” value [2] was 5 and the “Ratio IC50” value [3] was over 10. The pIC50 [4] was 4.28 and the pIC50 [5] was 5.06.

In the case of `O=C1NC[C@H](Cc2ccccc2)N(C[C@@H]2CCCN2C[C@@H](CC2CCCCC2)N2C[C@H](Cc3ccc(O)cc3)N(CCc3ccccc3)C(=O)C2=O)C1=O`, the Activity [6] was 400%, the pIC50 [1] was under 4.00 and the inhibition [7] was “Dose-dependent effect”. For the same molecule, the pIC50 [8] was 5.57, the Activity [9] was “inactive” and the Activity [10] was 550%. For the same molecule, the Activity [11] was “Dose-dependent effect”, the inhibition [12] was “inactive” and the Activity [13] was “Dose-dependent effect”. For the same molecule, the inhibition at 10 µM [14] was 100%, the inhibition [15] was “inactive” and the inhibition [16] was “Dose-dependent effect”. The pIC50 ([16]; SK-MEL-28, 48 h) was 6.25, the pIC50 [4] was under 4.00 and the Activity [17] was “inactive”. For the same molecule, the Activity [18] was “Active”, the inhibition [5] was “Dose-dependent effect” and the pIC50 [5] was 5.44. The inhibition at 10 µM [19] was 100%, the Activity [20] was “inactive” and the Activity [21] was “Active”. For the same molecule, the Activity [22] was “inactive”, the inhibition [23] was “inactive” and the Activity [24] was “inactive”.
